From ChEMBL document CHEMBL2311392, “Differential interactions of rifabutin with human and bacterial membranes: implication for its therapeutic and toxic effects” (J Med Chem, 2013)

How the values were obtained:
[1] = Drug localization in DPH-PA probe-labeled DMPG liposomes at 42 +/- 0.1 degC by fluorescence quenching; assay type: physicochemical
How it was run: (§1)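 LUVs (100 nm extrusion) of DMPC or DMPG at 500 μM total lipid in HEPES 0.01 M, I = 0.1 M (NaCl), pH 7.4, labelled with DPH or DPH-PA (probe:lipid 1:300). Drug (0–27 μM) incubated 30 min at 37.0 °C in the dark. Steady-state intensity (ex 357/360, em 427/430 nm) and lifetime read, corrected for quencher absorbance. Membrane drug concentration taken from Kp. Stern–Volmer constants obtained at 37.0 and 42.0 °C.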

[2] = Drug localization in DPH-PA probe-labeled DMPG liposomes at 37 +/- 0.1 degC by fluorescence quenching; assay type: physicochemical; how it was run: as §1
[3] = Drug localization in DPH probe-labeled DMPG liposomes at 37 +/- 0.1 degC by fluorescence quenching; assay type: physicochemical; how it was run: as §1
Lipid bilayer [4] = test: Binding affinity to DPH-PA probe-labeled DMPG liposomes assessed as main phase transition temperature at 30 uM by steady-state fluorescence anisotrope (reference value: 23.9 +/- 0.3 degC); conditions: Microsome
Lipid bilayer [5] = test: Binding affinity to DPH probe-labeled DMPC liposomes assessed as binding constant by fluorescence quenching assay; how it was run: as §1
Lipid bilayer [6] = test: Binding affinity to DPH probe-labeled DMPG liposomes assessed as main phase transition temperature at 30 uM by steady-state fluorescence anisotrope (reference value: 24.1 +/- 0.5 degC)
[7] = Drug localization in DPH probe-labeled DMPC liposomes at 42 +/- 0.1 degC by fluorescence quenching; assay type: physicochemical; how it was run: as §1
[8] = Drug localization in DPH-PA probe-labeled DMPC liposomes at 37 +/- 0.1 degC by fluorescence quenching; assay type: physicochemical; how it was run: as §1
[9] = Drug localization in DPH probe-labeled DMPC liposomes at 37 +/- 0.1 degC by fluorescence quenching; assay type: physicochemical; how it was run: as §1
[10] = Drug localization in DPH probe-labeled DMPG liposomes at 42 +/- 0.1 degC by fluorescence quenching; assay type: physicochemical; how it was run: as §1
Lipid bilayer [11] = test: Binding affinity to DPH-PA probe-labeled DMPC liposomes assessed as main phase transition temperature at 30 uM by steady-state fluorescence anisotrope (reference value: 24.6 +/- 0.3 degC); conditions: Microsome
Lipid bilayer [12] = test: Binding affinity to DPH probe-labeled DMPC liposomes assessed as main phase transition temperature at 30 uM by steady-state fluorescence anisotrope (reference value: 24.4 +/- 0.2 degC)
Lipid bilayer [13] = test: Binding affinity to DPH-PA probe-labeled DMPC liposomes assessed as binding constant by fluorescence quenching assay; how it was run: as §1
Lipid bilayer [14] = test: Binding affinity to DPH-PA probe-labeled DMPG liposomes assessed as binding constant by fluorescence quenching assay; how it was run: as §1
[15] = Drug localization in DPH-PA probe-labeled DMPC liposomes at 42 +/- 0.1 degC by fluorescence quenching; assay type: physicochemical; how it was run: as §1
Lipid bilayer [16] = test: Binding affinity to DPH probe-labeled DMPG liposomes assessed as binding constant by fluorescence quenching assay; how it was run: as §1

For `CO[C@H]1/C=C/O[C@@]2(C)Oc3c(C)c(O)c4c(c3C2=O)C2=NC3(CCN(CC(C)C)CC3)NC2=C(NC(=O)/C(C)=C\C=C\[C@H](C)[C@H](O)[C@@H](C)[C@@H](O)[C@@H](C)[C@H](OC(C)=O)[C@@H]1C)C4=O` [RIFABUTIN], the KSV [1] was 121 M⁻¹, the KSV [2] was 181 M⁻¹ and the KSV [3] was 167 M⁻¹. For the same compound, the Tm (Lipid bilayer [4]) was 24.2 °C, the Kq (Lipid bilayer [5]) was 2.7e+10 M⁻¹ s⁻¹ and the Tm (Lipid bilayer [6]) was 24.4 °C. For the same compound, the KSV [7] was 156 M⁻¹, the KSV [8] was 165 M⁻¹ and the KSV [9] was 216 M⁻¹. The KSV [10] was 132 M⁻¹, the Tm (Lipid bilayer [11]) was 24.5 °C and the Tm (Lipid bilayer [12]) was 24.5 °C. The Kq (Lipid bilayer [13]) was 2.9e+10 M⁻¹ s⁻¹, the Kq (Lipid bilayer [14]) was 2.6e+10 M⁻¹ s⁻¹ and the KSV [15] was 76 M⁻¹. It also gave a Kq (Lipid bilayer [16]) of 1.9e+10 M⁻¹ s⁻¹.
